Experimental data from publication PMC12433486 (Redox Biology, 2025).
In brackets after ≈: the same amount, converted by molar mass. Positions of bridges follow the written chain, without caps; N, C: chain ends. Non-standard residues stand in square brackets, D forms with d. Residues, ends and D or L forms follow the SMILES beside them. *: point of attachment. Heptanoyl(6-Me) = CC(C)CCCCC(=O)*; Dab = NCC[C@H](N)C(=O)O

Tests used:
[1] = test system: CRKP; assay: Checkerboard microdilution assay; assay type: cell-based, Klebsiella pneumonia; settings: for MIC of antibiotic: antibiotic alone; for FIC index (Au10): antibiotic in combination with Au10, CRKP; for FIC index (Au17): antibiotic in combination with Au17, CRKP; for FIC index (Auranofin): antibiotic in combination with auranofin
In short: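 Checkerboard: overnight cultures diluted 1000-fold, regrown to mid-log phase (OD600 0.6), diluted per CLSI and seeded in 96-well plates. Varying concentrations of gold test compound combined with varying antibiotic concentrations. Incubated 37 °C for 24 h, growth read at OD600. FICI calculated by a previously described method.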

[2] = test system: cellular TrxR in CRKP; assay: Cellular TrxR activity assay; assay type: cell-based, Klebsiella pneumonia; settings: read-out: IC50, cellular TrxR; CRKP treated 4 h, TrxR assay kit
In short: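 Overnight CRKP culture diluted and regrown to mid-log phase (OD600 0.6). Suspensions exposed to test compound at 0, 2.5, 5, 10 or 20 μM for 4 h. Cellular TrxR activity measured with a commercial TrxR activity kit.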

[3] = test system: CRKP; assay: Cell membrane integrity; assay type: cell-based, Klebsiella pneumonia; settings: 0-40 μM, 4 h, vs control
In short: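 Membrane integrity read from PI uptake: CRKP exposed to test compound at 0, 10, 20 or 40 μM, then analysed by single-parameter flow cytometry collecting 100,000 cells per sample.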

[4] = test system: recombinant CRKP GR; assay: Inhibition of recombinant CRKP GR; assay type: biochemical, Klebsiella pneumonia
In short: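 Purified CRKP GR (final 2 nM) in 50 mM Tris-HCl pH 7.5 with 2 mM EDTA was preincubated with test compound at 37 °C for 30 min. GSSG and NADPH were then added, with A340 read at 10 s and after 5 min at 37 °C. Ki came from varying GSSG 0–5 mM and compound 0–20 μM under a competitive model. Reversibility: 30 min RT exposure, then NAP-5 desalting (1 mM GSSG, 300 μM NADPH) or 4 °C, 4 h dialysis (15,000 Da cutoff).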

[5] = test system: CRKP; assay: Time-killing assay; assay type: cell-based, Klebsiella pneumonia; settings: 0-80 μM
In short: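 Overnight CRKP culture diluted 2000-fold and grown to OD600 0.4–0.6, then diluted to OD600 0.1 and plated in 96-well format. Test compound added at 0, 10, 20, 40 or 80 μM. Growth read hourly by microplate reader for 12 h.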

[6] = test system: CRAB (Clinical); assay: MIC, broth microdilution; assay type: cell-based; settings: 24 h; for MIC, CRAB (Clinical): gold complexes and antibiotics; for MIC: read-out: MIC, CRAB (Clinical)
In short: (§1)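 Broth microdilution per CLSI guidelines in 96-well plates with test compound, incubated at 37 °C for 24 h. Growth was read on a microplate reader.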

[7] = test system: cellular GR in CRKP; assay: Cellular GR activity assay; assay type: cell-based, Klebsiella pneumonia; settings: CRKP treated 4 h, GR assay kit
In short: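 CRKP overnight culture diluted and regrown to mid-log phase (OD600 0.6), then treated with test compound. Cellular glutathione reductase activity measured with a commercial GR activity kit.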

[8] = test system: CRPA (Clinical); assay: MIC, broth microdilution; assay type: cell-based, Pseudomonas aeruginosa; settings: 24 h; for MIC, CRPA (Clinical): gold complexes and antibiotics; for MIC: Pseudomonas aeruginosa, read-out: MIC, CRPA (Clinical)
In short: as §1

[9] = test system: recombinant CRKP TrxR; assay: Inhibition of recombinant CRKP TrxR; assay type: biochemical, Klebsiella pneumonia; settings: read-out: IC50, recombinant CRKP TrxR; DTNB reduction assay
In short: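 TrxR activity read by DTNB reduction assay (NADPH plus DTNB, A412 change over 5 min at 37 °C). Ki came from varying DTNB 0–2 mM and test compound 0–40 μM, fitted to a competitive inhibition model. Reversibility: NADPH-prereduced enzyme (100 μM, 10 min) was treated with 30 μM compound for 30 min, then NAP-5 desalted. Alternatively, after 30 min RT exposure, enzyme was dialysed 4 h at 4 °C (15,000 Da cutoff).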

[10] = test system: DNA from CRKP; assay: DNA degradation assay; parameters: species or system Klebsiella pneumonia; settings: purified CRKP DNA, 30 min
In short: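 Genomic DNA extracted from CRKP with a kit and checked by micro-spectrophotometry and agarose gel. DNA mixed with varying concentrations of test compound on ice for 30 min, also with 10 mM H2O2 for 30 min. DNA (30 ng/μL) additionally incubated with 40 μM for 2 h on ice. Degradation read by EB-stained polyacrylamide gel electrophoresis.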

[11] = test system: VISA; assay: MIC, broth microdilution; assay type: cell-based, Staphylococcus aureus; settings: gold complexes and antibiotics, 24 h
In short: as §1

[12] = test system: CRKP; assay: Intracellular superoxide radical detection; assay type: cell-based, Klebsiella pneumonia; settings: 4 h
In short: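 Mid-log CRKP (OD600 0.6) loaded with DHE for 20 min at 37 °C with shaking, treated with test compound at 0, 10, 20 or 40 μM for 4 h, and washed three times in ice-cold PBS. Flow cytometry collected 100,000 cells. For HPLC, cells at OD600 0.3 took up 20 μM DHE for 20 min, were exposed to 0 or 80 μM for 4 h and washed, with synthesized 2-OH E+ as reference.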

[13] = test system: CRPA; assay: MIC, broth microdilution; assay type: cell-based, Pseudomonas aeruginosa; settings: 24 h; for MIC, CRPA: gold complexes and antibiotics; for MIC: Pseudomonas aeruginosa, read-out: MIC, CRPA
In short: as §1

[14] = test system: CRKP; assay: MIC, broth microdilution; assay type: cell-based, Klebsiella pneumonia; settings: 24 h; for MIC, CRKP: gold complexes and antibiotics; for MIC: Klebsiella pneumoniae, read-out: MIC, CRKP
In short: as §1

[15] = test system: CRKP (Clinical); assay: MIC, broth microdilution; assay type: cell-based, Klebsiella pneumonia; settings: 24 h; for MIC, CRKP (Clinical): gold complexes and antibiotics; for MIC: Klebsiella pneumoniae, read-out: MIC, CRKP (Clinical)
In short: as §1

[16] = test system: CREC; assay: MIC, broth microdilution; assay type: cell-based, Escherichia coli; settings: 24 h; for MIC, CREC: gold complexes and antibiotics; for MIC: Escherichia coli, read-out: MIC, CREC
In short: as §1

[17] = test system: CREC (Clinical); assay: MIC, broth microdilution; assay type: cell-based, Escherichia coli; settings: 24 h; for MIC, CREC (Clinical): gold complexes and antibiotics; for MIC: Escherichia coli, read-out: MIC, CREC (Clinical)
In short: as §1

[18] = test system: CRKP; assay: Murine peritonitis infection model; assay type: in vivo, BALB/c mice; settings: six mice per group, treated 1 h after i.p. CRKP
In short: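 Female BALB/c mice (18–20 g) randomized, six per group, and given 200 μL CRKP suspension i.p. Treatment began 1 h after infection: saline/PBS control, comparator antibiotic or test compound. Survival recorded over 48 h.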

SMILES	MIC of antibiotic ([1]; CRKP) [µM]	FIC index (Au10) [1]	FIC index (Au17) [1]	FIC index (Auranofin) ([1]; CRKP)	MIC, CRAB (Clinical) [6] [µM]	MIC, CRPA (Clinical) [8] [µM]	MIC, VISA [11] [µM]	MIC, CRPA [13] [µM]	MIC, CRKP [14] [µM]	MIC, CRKP (Clinical) [15] [µM]	MIC, CREC [16] [µM]	MIC, CREC (Clinical) [17] [µM]	MIC [6] [µM]	MIC [8] [µM]	MIC [13] [µM]	MIC [14] [µM]	MIC [15] [µM]	MIC [16] [µM]	MIC [17] [µM]	other results
CO/N=C(\C(=O)N[C@@H]1C(=O)N2C(C(=O)[O-])=C(C[N+]3(C)CCCC3)CS[C@H]12)c1csc(N)n1 [Cefepime]	20	0.45	0.70	0.525	–	–	–	–	–	–	–	–	–	–	–	–	–	–	–	MIC of antibiotic in the presence of Au10 ([1]; Au10 2 μM, CRKP): 5 µM
CC(=O)OC[C@H]1O[C@@H]([S-])[C@H](OC(C)=O)[C@@H](OC(C)=O)[C@@H]1OC(C)=O.CCP(CC)CC.[Au+] [Auranofin]	–	–	–	–	20	>20	0.5	>20	>20	>20	>20	>20	–	–	–	–	–	–	–	IC50 [2]: 11.6 µM; PI red fluorescence intensity (membrane integrity) [3]: did not show a significant difference; inhibition of recombinant GR at 40 μM [4]: did not exhibit inhibitory effects; bacterial growth over 12 h [5]: only a marginal inhibitory effect; IC50, cellular GR [7]: did not show any inhibitory effects; IC50 [9]: 27.2 µM; DNA degradation (gel electrophoresis) [10]: did not demonstrate DNA degradation effect; 2-OH E+ formation (HPLC) ([12]; 80 μM): no detectable 2-OH E^+; intracellular ROS (superoxide, DHE probe) ([12]; 10, 20, 40 μM, vs control): did not induce ROS generation; interaction with cefepime or meropenem ([1]; checkerboard, CRKP): did not exhibit any synergistic interaction
C[C@@H](O)[C@H]1C(=O)N2C(C(=O)O)=C(SCCN=CN)C[C@H]12 [Imipenem]	–	–	–	–	–	–	–	–	–	–	–	–	200 (≈ 59.9 µg/mL)	100 (≈ 29.9 µg/mL)	200 (≈ 59.9 µg/mL)	200 (≈ 59.9 µg/mL)	100 (≈ 29.9 µg/mL)	50 (≈ 15 µg/mL)	100 (≈ 29.9 µg/mL)	–
CC(C)CCCCC(=O)N[C@@H](CCN)C(=O)N[C@H](C(=O)N[C@@H](CCN)C(=O)N[C@H]1CCNC(=O)[C@H]([C@@H](C)O)NC(=O)[C@H](CCN)NC(=O)[C@H](CCN)NC(=O)[C@H](CC(C)C)NC(=O)[C@@H](CC(C)C)NC(=O)[C@H](CCN)NC1=O)[C@@H](C)O [Colistin B] ({Heptanoyl(6-Me)}-[Dab]T[Dab][Dab][Dab][dL]L[Dab][Dab]T; lactam 4-C)	–	–	–	–	–	–	–	–	–	–	–	–	3 (≈ 3.47 µg/mL)	3 (≈ 3.47 µg/mL)	3 (≈ 3.47 µg/mL)	50 (≈ 57.8 µg/mL)	100 (≈ 116 µg/mL)	1 (≈ 1.16 µg/mL)	1 (≈ 1.16 µg/mL)	mice surviving more than 24 h [18]: no mice
C[C@@H](O)[C@H]1C(=O)N2C(C(=O)O)=C(S[C@@H]3CN[C@H](C(=O)N(C)C)C3)[C@H](C)[C@H]12 [Meropenem]	40	0.35	0.45	0.625	–	–	–	–	–	–	–	–	–	–	–	–	–	–	–	–
COc1ccc2ccc([O-])c(C=NC3CCCCC3N=Cc3cc(F)ccc3[O-])c2c1.F[P-](F)(F)(F)(F)F.[Au+3] [Au4, [1-((E)-(((1S,2R)-2-(((E)-5-fluoro-2-hydroxybenzylidene)amino)cyclohexyl)imino)methyl)-7-methoxynaphthalen-2-ol] Au(III) hexafluorophosphate]	–	–	–	–	>20	>20	>20	>20	10	10	20	20	–	–	–	–	–	–	–	–
